Measured values published in ChEMBL document CHEMBL3769304, “Potent α-amino-β-lactam carbamic acid ester as NAAA inhibitors. Synthesis and structure-activity relationship (SAR) studies” (Eur J Med Chem, 2016).
Values after ≈ are worked out from the molar mass of the structure shown.

Legend:
[1] = Half life in mouse liver microsomes preincubated for 15 mins followed by NADPH addition measured after 1 hr by LC/MS-MS analysis; assay type: ADME
[2] = Kinetic solubility of the compound in PBS at pH 7.4 after 24 hrs by UPLC/MS analysis; assay type: physicochemical; conditions: read-out: Kinetic_solubility
Method in brief: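 Kinetic solubility measured in PBS, pH 7.4; mean of three or more determinations.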

[3] = Half life in mouse plasma after 2 hrs by LC/MS-MS analysis; assay type: ADME, cell-free
[4] = biological target: T1, Fatty-acid amide hydrolase 1 (Homo sapiens) (UniProt O00519); experiment: Inhibition of human FAAH at 10 uM by fluorescence assay
T1 sequence (whole entry): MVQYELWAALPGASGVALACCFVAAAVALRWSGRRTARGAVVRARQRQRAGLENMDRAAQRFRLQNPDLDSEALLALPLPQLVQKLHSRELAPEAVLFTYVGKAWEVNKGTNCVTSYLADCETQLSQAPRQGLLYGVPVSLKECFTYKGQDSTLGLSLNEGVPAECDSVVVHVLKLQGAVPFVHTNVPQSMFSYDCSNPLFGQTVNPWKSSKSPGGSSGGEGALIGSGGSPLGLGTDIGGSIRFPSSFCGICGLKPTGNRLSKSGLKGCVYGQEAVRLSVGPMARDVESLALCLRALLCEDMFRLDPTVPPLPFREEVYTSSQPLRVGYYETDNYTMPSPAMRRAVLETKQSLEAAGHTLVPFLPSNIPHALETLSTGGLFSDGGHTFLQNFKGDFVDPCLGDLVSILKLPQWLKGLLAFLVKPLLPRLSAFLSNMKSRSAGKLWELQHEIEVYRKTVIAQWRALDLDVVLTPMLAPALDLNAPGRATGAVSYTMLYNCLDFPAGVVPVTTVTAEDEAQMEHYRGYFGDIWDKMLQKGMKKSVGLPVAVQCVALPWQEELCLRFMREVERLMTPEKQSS
Method in brief: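 Enzyme source: membrane pellet (105,000 × g, re-suspended in PBS) from HEK293 cells stably transfected with h-FAAH-1; fluorogenic read-out; percent inhibition at 10 µM from two determinations.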

Homo sapiens = organism: Homo sapiens; experiment: Selectivity ratio of IC50 for human acid ceramidase to IC50 for recombinant human NAAA
[5] = Half life in rat plasma after 2 hrs by LC/MS-MS analysis; assay type: ADME, cell-free
Acid ceramidase = biological target: T2, Acid ceramidase (Homo sapiens, UniProt Q13510); experiment: Inhibition of human acid ceramidase by UPLC/MS analysis
T2 sequence (Q13510 whole entry): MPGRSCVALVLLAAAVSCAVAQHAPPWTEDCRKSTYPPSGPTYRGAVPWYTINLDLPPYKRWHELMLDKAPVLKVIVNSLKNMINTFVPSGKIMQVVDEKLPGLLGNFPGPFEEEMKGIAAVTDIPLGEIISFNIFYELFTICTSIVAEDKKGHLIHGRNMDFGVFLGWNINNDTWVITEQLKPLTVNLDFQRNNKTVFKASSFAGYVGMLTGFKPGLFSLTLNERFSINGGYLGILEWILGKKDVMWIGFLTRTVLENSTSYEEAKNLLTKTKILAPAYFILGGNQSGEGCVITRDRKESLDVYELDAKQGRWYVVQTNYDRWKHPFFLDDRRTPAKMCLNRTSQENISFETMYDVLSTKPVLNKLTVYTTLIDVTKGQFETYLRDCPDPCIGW

[6] = Half life in rat liver microsomes preincubated for 15 mins followed by NADPH addition measured after 1 hr by LC/MS-MS analysis; assay type: ADME
[7] = biological target: T3, N-acylethanolamine-hydrolyzing acid amidase (Homo sapiens, UniProt Q02083); experiment: Inhibition of human NAAA expressed in HEK293 cells preincubated for 10 mins followed by N-(4-methyl-2-oxo-chromen-7-yl)-hexadecanamide substrate addition for 50 mins by fluorescence assay; assay type: cell-based
T3 sequence (Q02083 whole entry): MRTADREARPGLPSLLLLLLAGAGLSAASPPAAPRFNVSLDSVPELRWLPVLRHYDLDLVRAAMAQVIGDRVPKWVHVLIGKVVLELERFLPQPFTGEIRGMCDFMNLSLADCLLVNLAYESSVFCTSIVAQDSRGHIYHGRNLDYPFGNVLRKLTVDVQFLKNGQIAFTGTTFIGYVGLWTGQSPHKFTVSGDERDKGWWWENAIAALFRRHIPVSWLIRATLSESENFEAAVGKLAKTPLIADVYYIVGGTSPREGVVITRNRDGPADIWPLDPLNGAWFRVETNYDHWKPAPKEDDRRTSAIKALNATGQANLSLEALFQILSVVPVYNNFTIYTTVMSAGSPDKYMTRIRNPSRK

[8] = biological target: T3, N-acylethanolamine-hydrolyzing acid amidase; experiment: Inhibition of human NAAA expressed in HEK293 cells preincubated for 10 mins followed by N-(4-methyl-2-oxo-chromen-7-yl)-hexadecanamide substrate addition for 50 mins by microplate reader analysis

SMILES	half-life [1] [min]	solubility kinetic at 24 h [2] [µM]	half-life [3] [min]	inhibition [4] [%]	Ratio IC50 (Homo sapiens)	half-life [5] [min]	IC50 (Acid ceramidase) [nM]	half-life [6] [min]	IC50 [7] [nM]	IC50 [8] [nM]
O=C(N[C@H]1CNC1=O)OCCCCC1CCC(F)(F)CC1	34	> 250	33	< 10	140	7	10500	10		
O=C(N[C@H]1CNC1=O)OCCCCc1ccccc1									1110	
O=C(N[C@H]1CNC1=O)OCCCC1CCCCC1									44	
O=C(N[C@H]1CNC1=O)OCCCCC1CCCCC1	< 5	144 (≈ 38.6 µg/mL)	41	< 10		12	6270	< 5		
CCCCCCCCC(=O)N[C@H]1CNC1=O										340
O=C(N[C@H]1CNC1=O)OCCCCc1ccc(C(F)(F)F)cc1									73	
O=C(N[C@H]1CNC1=O)OCCCOC1CCCCC1									2670	

Second part, the compound after the results:

half-life [1] [min]	solubility kinetic at 24 h [2] [µM]	half-life [3] [min]	inhibition [4] [%]	Ratio IC50 (Homo sapiens)	half-life [5] [min]	IC50 (Acid ceramidase) [nM]	half-life [6] [min]	IC50 [7] [nM]	IC50 [8] [nM]	SMILES
< 5	83 (≈ 22.9 µg/mL)	29	< 10	55	> 120	390	< 5			CCCCc1ccc(COC(=O)N[C@H]2CNC2=O)cc1
11	> 250	31	< 10		> 120	2410	< 5			CCCOc1ccc(COC(=O)N[C@H]2CNC2=O)cc1
								520		COc1ccc(CCCCOC(=O)N[C@H]2CNC2=O)cc1
5	51 (≈ 15.4 µg/mL)	57	< 10	125	104	1510	< 5			O=C(N[C@H]1CNC1=O)OCc1ccc(C2CCCCC2)cc1
								130		O=C(N[C@H]1CNC1=O)OCc1ccc2c(c1)CCC2
								1040		Cc1ccc(COC(=O)N[C@H]2CNC2=O)cc1
30	> 250	25	< 10	365	> 120	8090	40			O=C(N[C@H]1CNC1=O)OCc1ccc2c(c1)OC(F)(F)O2
